# What was measured:
# [1] = tested on: Candida albicans; assay: Fungicidal activity against Candida albicans SP3903 after 96 hrs; type: functional; conditions: SP3903, 96 h, read-out: MFC99.9
# How it was run: (§1)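 After the 48 h, 28 °C broth microdilution in MOPS-buffered RPMI 1640 (inoculum (0.5−1) × 10^3 CFU/mL), 50 μL from each well was plated on YM agar for a further 48 h at 28 °C. MFC is the lowest concentration killing at least 99.9% of cells. Triplicate, three biological replicates.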
# [2] = tested on: Candida albicans; assay: Antifungal activity against Candida albicans cgmcc 2.2086 in presence of CaCl2 by broth dilution method; type: functional
# [3] = Cytotoxicity against HEK293T cells assessed as cell viability at 2 to 64 uM after 24 hrs by MTT assay relative to control; type: cell-based, HEK-293T; conditions: human, read-out: Activity
# How it was run: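 MTT viability assay. RAW264.7 or HEK293T cells at (1.0−2.0) × 10^5 per well were exposed to a peptide concentration series for 24 h at 37 °C in 5% CO2. MTT was then added at 0.5 mg/mL final for 4 h; formazan was dissolved in DMSO and read at 570 nm. Results average three independent trials.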
# [4] = tested on: Salmonella typhimurium; assay: Bactericidal activity against Salmonella typhimurium ATCC 14028; type: functional, Salmonella enterica subsp. enterica serovar Typhimurium; conditions: Salmonella enterica, read-out: MBC99.9
# How it was run: (§2)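 Wells from the 24 h, 37 °C MHB microdilution plates (bacteria at a final (0.5−1) × 10^5 CFU/mL; peptide diluted in 0.2% BSA) were plated on agar and incubated overnight. MBC is the lowest concentration killing >99.9% of cells. Each test was reproduced at least 3 times.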
# [5] = tested on: Candida parapsilosis; assay: Fungicidal activity against Candida parapsilosis cgmcc 2.3989 after 96 hrs; type: functional; conditions: Lodderomyces parapsilosis, cgmcc 2.3989, 96 h; read-out: MFC99.9
# How it was run: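 Wells from the 48 h, 28 °C RPMI 1640/MOPS microdilution plates were plated on YM agar and incubated a further 48 h at 28 °C. MFC is the lowest concentration killing at least 99.9% of cells. Run in triplicate with three biological replicates.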
# [6] = tested on: Salmonella typhimurium; assay: Antibacterial activity against Salmonella typhimurium ATCC 14028 after 24 hrs; type: functional, Salmonella enterica subsp. enterica serovar Typhimurium; conditions: Salmonella enterica, ATCC 14028, 24 h
# How it was run: (§3)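 Broth microdilution. Mid-log bacteria in MHB at a final (0.5−1) × 10^5 CFU/mL were mixed with equal volumes of peptide serially diluted in 0.2% BSA. Plates were incubated 24 h at 37 °C and read at A492. MIC is the lowest concentration inhibiting 95% of growth. Each test was repeated at least 3 times.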
# [7] = tested on: Escherichia coli; assay: Antibacterial activity against Escherichia coli ATCC 25922 after 18 hrs in presence of CaCl2 by broth dilution method; type: functional; conditions: ATCC 25922, 18 h
# [8] = tested on: Escherichia coli; assay: Bactericidal activity against Escherichia coli ATCC 25922; type: functional; conditions: read-out: MBC99.9; how it was run: as §2
# [9] = tested on: Candida albicans; assay: Antifungal activity against fluconazole-resistant Candida albicans 56214 after 48 hrs by broth microdilution method; type: functional; conditions: Candida albicans, 56214, 48 h
# How it was run: (§4)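 Modified CLSI M27-A2 broth microdilution. Yeast at (0.5−1) × 10^3 CFU/mL in MOPS-buffered RPMI 1640 was mixed 1:1 with peptide serially diluted in 0.2% BSA and incubated 48 h at 28 °C. Absorbance was read at 492 nm; MIC is the lowest concentration inhibiting 95% of growth. Triplicate, three biological replicates.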
# [10] = tested on: Escherichia coli; assay: Antibacterial activity against Escherichia coli ATCC 25922 after 18 hrs in presence of NaCl by broth dilution method; type: functional; conditions: ATCC 25922, 18 h
# [11] = tested on: Escherichia coli; assay: Antibacterial activity against Escherichia coli 1005 after 24 hrs; type: functional; conditions: Escherichia coli, 1005, 24 h; how it was run: as §3
# [12] = tested on: Candida albicans; assay: Antifungal activity against Candida albicans cgmcc 2.2086 in presence of KCl by broth dilution method; type: functional
# [13] = tested on: Candida albicans; assay: Antifungal activity against Candida albicans 14936 after 48 hrs by broth microdilution method; type: functional; conditions: Candida albicans, 14936, 48 h; how it was run: as §4
# [14] = tested on: Escherichia coli; assay: Antibacterial activity against Escherichia coli ATCC 25922 after 18 hrs in presence of FeCl3 by broth dilution method; type: functional; conditions: ATCC 25922, 18 h
# [15] = tested on: Candida albicans; assay: Antifungal activity against Candida albicans SP3902 after 48 hrs by broth microdilution method; type: functional; conditions: SP3902, 48 h; how it was run: as §4
# [16] = tested on: Staphylococcus aureus; assay: Bactericidal activity against Staphylococcus aureus ATCC 29213; type: functional; conditions: read-out: MBC99.9; how it was run: as §2
# [17] = tested on: Candida albicans; assay: Fungicidal activity against fluconazole-resistant Candida albicans 56214 after 96 hrs; type: functional; conditions: Candida albicans, 56214, 96 h; read-out: MFC99.9; how it was run: as §1
# [18] = tested on: Candida albicans; assay: Fungicidal activity against Candida albicans SP3876 after 96 hrs; type: functional; conditions: SP3876, 96 h, read-out: MFC99.9; how it was run: as §1
# [19] = Bactericidal activity against Salmonella pullorum ATCC 7913; type: functional, Salmonella enterica subsp. enterica serovar Pullorum; conditions: Salmonella enterica, read-out: MBC99.9; how it was run: as §2
# [20] = tested on: Candida albicans; assay: Fungicidal activity against Candida albicans 58288 after 96 hrs; type: functional; conditions: Candida albicans, 58288, 96 h; read-out: MFC99.9; how it was run: as §1
# [21] = tested on: Candida parapsilosis; assay: Antifungal activity against Candida parapsilosis cgmcc 2.3989 after 48 hrs by broth microdilution method; type: functional; conditions: Lodderomyces parapsilosis, cgmcc 2.3989, 48 h
# How it was run: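 Modified CLSI M27-A2 broth microdilution. Yeast were suspended in MOPS-buffered RPMI 1640 at a final (0.5−1) × 10^3 CFU/mL and mixed 1:1 with peptide serially diluted in 0.2% BSA. Plates were incubated 48 h at 28 °C and read at A492. MIC is the lowest concentration giving 95% inhibition. Run in triplicate with three biological replicates.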
# [22] = tested on: Candida albicans; assay: Antifungal activity against Candida albicans cgmcc 2.2086 in presence of NH4Cl by broth dilution method; type: functional
# [23] = tested on: Staphylococcus epidermidis; assay: Bactericidal activity against Staphylococcus epidermidis ATCC 12228; type: functional; conditions: read-out: MBC99.9; how it was run: as §2
# [24] = tested on: Candida albicans; assay: Fungicidal activity against Candida albicans SP3902 after 96 hrs; type: functional; conditions: SP3902, 96 h, read-out: MFC99.9; how it was run: as §1
# [25] = tested on: Candida albicans; assay: Antifungal activity against Candida albicans cgmcc 2.2086 in presence of FeCl3 by broth dilution method; type: functional
# [26] = tested on: Candida albicans; assay: Antifungal activity against Candida albicans cgmcc 2.2086 in presence of NaCl by broth dilution method; type: functional
# [27] = tested on: Escherichia coli; assay: Bactericidal activity against Escherichia coli 1005; type: functional; conditions: read-out: MBC99.9; how it was run: as §2
# [28] = tested on: Candida albicans; assay: Fungicidal activity against fluconazole-resistant Candida albicans 17546 after 96 hrs; type: functional; conditions: Candida albicans, 17546, 96 h; read-out: MFC99.9; how it was run: as §1
# [29] = tested on: Staphylococcus aureus; assay: Antibacterial activity against Staphylococcus aureus ATCC 29213 after 24 hrs; type: functional; conditions: ATCC 29213, 24 h
# How it was run: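 Modified NCCLS broth microdilution. Mid-log bacteria at (0.5−1) × 10^5 CFU/mL in MHB were mixed 1:1 with peptide serially diluted in 0.2% BSA and incubated 24 h at 37 °C. Absorbance was read at 492 nm; MIC is the lowest concentration inhibiting 95% of growth. At least 3 repeats.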
# [30] = tested on: Candida albicans; assay: Antifungal activity against Candida albicans cgmcc 2.2086 in presence of ZnCl2 by broth dilution method; type: functional
# [31] = tested on: Erythrocyte; assay: Hemolytic activity in human RBC after 1 hr; type: ADME, cell-based
# How it was run: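 Fresh human erythrocytes, diluted 10-fold in PBS pH 7.4, were mixed with equal volumes of peptide and held 1 h at 37 °C. After centrifugation at 1000g, supernatant hemoglobin was read at 576 nm. PBS set 0% and 0.1% Triton X-100 set 100% lysis. MHC is the concentration causing 10% hemolysis. At least three experiments were run, each in technical triplicate.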
Substance,MFC [1] [µM],MIC [2] [µM],"viability at 24 h, up to 64 µM [3] [%]",MBC [4] [µM],MFC [5] [µM],MIC95 [6] [µM],MIC [7] [µM],MBC [8] [µM],MIC95 [9] [µM],MIC [10] [µM],MIC95 [11] [µM],MIC [12] [µM],MIC95 [13] [µM],MIC [14] [µM],MIC95 [15] [µM],MBC [16] [µM],MFC [17] [µM],MFC [18] [µM],MBC [19] [µM],MFC [20] [µM],further results
H-IIRRIRRII-NH2,> 64,64,70 to 80,> 64,> 64,64,64,32,64,32,16,64,> 64,64,> 64,> 64,64,> 64,> 64,64,MIC95 [21]: > 64 µM; MIC [22]: 64 µM; MBC [23]: > 64 µM; MFC [24]: > 64 µM; MIC [25]: 64 µM; MIC [26]: 64 µM; MBC [27]: 32 µM; MFC [28]: > 64 µM; MIC95 [29]: 64 µM; MIC [30]: 64 µM; HC10 [31]: > 128 µM
H-LLRRLRRLL-NH2,16,64,70 to 80,32,> 64,16,64,32,32,16,16,64,32,16,> 64,64,32,4,64,32,MIC95 [21]: > 64 µM; MIC [22]: 32 µM; MBC [23]: 16 µM; MFC [24]: > 64 µM; MIC [25]: 64 µM; MIC [26]: 64 µM; MBC [27]: 16 µM; MFC [28]: > 64 µM; MIC95 [29]: 64 µM; MIC [30]: 64 µM; HC10 [31]: > 128 µM
H-RFFRRFRRFFR-NH2,4,64,70 to 80,8,> 64,4,8,8,8,8,8,16,8,8,8,16,16,8,8,16,MIC95 [21]: > 64 µM; MIC [22]: 4 µM; MBC [23]: 4 µM; MFC [24]: 8 µM; MIC [25]: 8 µM; MIC [26]: 32 µM; MBC [27]: 8 µM; MFC [28]: 8 µM; MIC95 [29]: 8 µM; MIC [30]: 8 µM; HC10 [31]: > 128 µM
H-RFRFFFRFR-NH2,4,64,70 to 80,8,32,4,4,8,8,4,4,32,8,4,4,8,16,8,8,16,MIC95 [21]: 16 µM; MIC [22]: 8 µM; MBC [23]: 8 µM; MFC [24]: 4 µM; MIC [25]: 8 µM; MIC [26]: 32 µM; MBC [27]: 8 µM; MFC [28]: 4 µM; MIC95 [29]: 4 µM; MIC [30]: 8 µM; HC10 [31]: > 128 µM
H-RIIRRIRRIIR-NH2,4,64,70 to 80,32,> 64,16,32,32,8,16,8,64,8,16,16,> 64,16,16,64,16,MIC95 [21]: > 64 µM; MIC [22]: 16 µM; MBC [23]: 32 µM; MFC [24]: 16 µM; MIC [25]: 16 µM; MIC [26]: 64 µM; MBC [27]: 8 µM; MFC [28]: 16 µM; MIC95 [29]: 64 µM; MIC [30]: 64 µM; HC10 [31]: > 128 µM
